Each block holds one compound with its values, some of them ahead of it.
Experiments:
Type in all cases: ADME
[1] = test system: Liver microsome; assay: Drug metabolism in human liver microsomes assessed as 17-epiestriol-16-glucuronide formation after 15 to 60 mins by Michaelis-Menten equation analysis in presence of UDPGA
How it was run: (§1)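 Pooled human liver microsomes (30 donors), 0.5 or 10 µg, with alamethicin at 5% of total protein. Incubated with 50 mM phosphate pH 7.4, 10 mM MgCl₂, 5 mM UDPGA and 10% DMSO for 15–60 min at 37°C. Each glucuronide regioisomer quantified by HPLC, in triplicate, with substrate consumption at or below 10%.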

[2] = biological target: T1, UDP-glucuronosyltransferase 2A1 (Homo sapiens, UniProt P0DTE4); assay: Drug metabolism assessed as recombinant human C-terminal His-tagged UGT2A1-mediated 13-epiestradiol-3-glucuronide/13-epiestradiol-17-glucuronide formation at 200 uM after 15 to 60 mins by HPLC analysis in presence of UDPGA; conditions: recombinant enzyme
T1 sequence (P0DTE4 whole entry): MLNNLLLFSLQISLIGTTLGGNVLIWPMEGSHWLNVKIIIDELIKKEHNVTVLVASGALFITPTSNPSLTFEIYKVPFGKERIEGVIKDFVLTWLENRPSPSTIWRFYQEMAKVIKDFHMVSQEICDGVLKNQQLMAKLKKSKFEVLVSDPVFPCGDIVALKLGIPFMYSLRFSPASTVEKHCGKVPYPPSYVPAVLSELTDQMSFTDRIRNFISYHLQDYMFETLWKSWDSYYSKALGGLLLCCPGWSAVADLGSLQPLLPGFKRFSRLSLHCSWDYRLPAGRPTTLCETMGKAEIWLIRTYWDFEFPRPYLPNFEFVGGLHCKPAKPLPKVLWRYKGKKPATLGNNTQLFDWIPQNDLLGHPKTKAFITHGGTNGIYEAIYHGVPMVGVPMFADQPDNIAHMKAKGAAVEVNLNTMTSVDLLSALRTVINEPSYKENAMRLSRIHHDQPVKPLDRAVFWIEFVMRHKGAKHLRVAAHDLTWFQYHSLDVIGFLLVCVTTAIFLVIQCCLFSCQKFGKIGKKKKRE
How it was run: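 Screening at a single substrate concentration of 200 μM, in triplicate. The reaction used 5 or 50 µg of UGT-enriched insect cell membranes in 50 mM phosphate pH 7.4 with 10 mM MgCl₂ and 5 mM UDPGA, 10% final DMSO. Incubation was 15–60 min at 37°C. Perchloric acid stopped the reaction and supernatants were analysed by HPLC. Controls lacked UDPGA. Rates were normalized to relative UGT expression level.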

[3] = Drug metabolism in human intestine microsomes assessed as 16-epiestriol-3-glucuronide formation after 15 to 60 mins by Michaelis-Menten equation analysis in presence of UDPGA
How it was run: as §1, with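 “intestine” for “liver”, “(6” for “(30”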

[4] = biological target: T2, UDP-glucuronosyltransferase 1A10 (Homo sapiens, UniProt Q9HAW8); assay: Drug metabolism assessed as recombinant human C-terminal His-tagged UGT1A10-mediated 16-epiestriol-3-glucuronide formation after 15 to 60 mins by Michaelis-Menten equation analysis in presence of UDPGA; conditions: recombinant enzyme
T2 sequence (Q9HAW8 whole entry): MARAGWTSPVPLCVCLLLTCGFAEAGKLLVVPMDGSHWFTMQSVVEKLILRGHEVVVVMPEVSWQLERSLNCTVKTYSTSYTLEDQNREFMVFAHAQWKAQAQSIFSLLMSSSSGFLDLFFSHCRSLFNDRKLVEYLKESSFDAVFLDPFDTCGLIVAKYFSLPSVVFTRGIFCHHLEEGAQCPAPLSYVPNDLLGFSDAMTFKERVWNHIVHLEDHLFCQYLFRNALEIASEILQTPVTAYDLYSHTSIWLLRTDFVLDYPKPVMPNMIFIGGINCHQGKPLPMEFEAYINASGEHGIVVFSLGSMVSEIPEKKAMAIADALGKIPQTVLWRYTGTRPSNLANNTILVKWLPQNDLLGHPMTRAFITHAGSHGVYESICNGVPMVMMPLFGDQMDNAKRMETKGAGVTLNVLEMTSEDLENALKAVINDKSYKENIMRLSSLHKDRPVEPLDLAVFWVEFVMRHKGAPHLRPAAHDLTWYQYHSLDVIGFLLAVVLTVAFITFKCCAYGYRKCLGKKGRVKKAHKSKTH
How it was run: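 For kinetics, the aglycone ranged from 0.2 to 300 μM in DMSO (10% final) with 5 mM UDPGA, 10 mM MgCl₂ and 50 mM phosphate pH 7.4. Enzyme was UGT-enriched insect cell membranes. Incubation was 15–60 min at 37°C, in triplicate, keeping substrate consumption ≤10%. Products were measured by HPLC and fitted to Michaelis-Menten. Rates were normalized to expression level.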

[5] = Drug metabolism in human intestine microsomes assessed as 16-epiestriol-17-glucuronide formation after 15 to 60 mins by Michaelis-Menten equation analysis in presence of UDPGA
How it was run: as §1, with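 “intestine” for “liver”, “(6” for “(30”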

[6] = test system: Liver microsome; assay: Drug metabolism in human liver microsomes assessed as 16-epiestriol-3-glucuronide formation after 15 to 60 mins by Michaelis-Menten equation analysis in presence of UDPGA; how it was run: as §1
[7] = biological target: T3, UDP-glucuronosyltransferase 2B4 (Homo sapiens, UniProt P06133); assay: Drug metabolism assessed as recombinant human C-terminal His-tagged UGT2B4-mediated estriol-16-glucuronide formation after 15 to 60 mins by Michaelis-Menten equation analysis in presence of UDPGA; conditions: recombinant enzyme
T3 sequence (P06133 whole entry): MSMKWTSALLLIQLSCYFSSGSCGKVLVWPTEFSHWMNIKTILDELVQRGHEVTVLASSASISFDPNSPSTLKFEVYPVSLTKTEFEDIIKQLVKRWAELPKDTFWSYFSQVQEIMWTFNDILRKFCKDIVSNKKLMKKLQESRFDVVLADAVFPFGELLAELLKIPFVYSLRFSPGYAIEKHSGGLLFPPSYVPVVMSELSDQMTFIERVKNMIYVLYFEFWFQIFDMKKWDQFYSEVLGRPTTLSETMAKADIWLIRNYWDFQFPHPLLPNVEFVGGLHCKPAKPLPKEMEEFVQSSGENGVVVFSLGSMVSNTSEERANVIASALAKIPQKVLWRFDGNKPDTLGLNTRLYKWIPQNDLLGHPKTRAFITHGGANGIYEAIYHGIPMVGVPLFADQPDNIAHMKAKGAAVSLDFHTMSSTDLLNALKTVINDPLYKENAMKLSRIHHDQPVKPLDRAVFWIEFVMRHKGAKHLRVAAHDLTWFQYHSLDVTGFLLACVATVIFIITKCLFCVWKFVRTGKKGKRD

Km [1]: 7.8 µM
Vmax [1]: 128 pmol/min/mg
SMILES: C[C@]12CC[C@@H]3c4ccc(O)cc4CC[C@H]3[C@@H]1C[C@@H](O)[C@H]2O

Drug metabolism [2]: metabolite_detected
SMILES: C[C@@]12CC[C@@H]3c4ccc(O)cc4CC[C@H]3[C@@H]1CC[C@@H]2O

Km [3]: 50 µM
Vmax [3]: 4111 pmol/min/mg
Drug metabolism [4]: 3500 pmol/min/mg
Km [5]: 1170 µM
Vmax [5]: 2324 pmol/min/mg
Km [6]: 2380 µM
Vmax [6]: 569 pmol/min/mg
SMILES: C[C@]12CC[C@@H]3c4ccc(O)cc4CC[C@H]3[C@@H]1C[C@H](O)[C@@H]2O [EPIESTRIOL]

Drug metabolism [7]: 4 pmol/min/mg
SMILES: C[C@]12CC[C@@H]3c4ccc(O)cc4CC[C@H]3[C@@H]1C[C@@H](O)[C@@H]2O [ESTRIOL]
